Experimental data from ChEMBL document CHEMBL3286393 (J Med Chem, 2014).
Values belong to the compound of their own block, whether it stands above or below them. The source made the active and inactive calls. The calls are words filed in the database; no cut-off is given here.

Key:
LNCaP = test: Cytotoxicity against human LNCAP cells assessed as cell viability after 24 hrs by MTT assay; format: cell-based
Method in brief: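 LNCaP seeded at 10⁴ cells/well and exposed 24 h. MTT added, then 4 h at 37 °C, 5% CO2, dark. Medium removed and formazan dissolved in DMSO; absorbance at 570 nm.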

[1] = target: T1, Prostaglandin G/H synthase 1 (Ovis aries) (UniProt P05979); test: Inhibition of purified ovine COX-1 assessed as residual activity by measuring formation of 12-HHT from arachidonic acid preincubated at 10 uM for 5 mins before substrate addition measured after 5 mins by HPLC analysis relative to control
T1 sequence (whole entry): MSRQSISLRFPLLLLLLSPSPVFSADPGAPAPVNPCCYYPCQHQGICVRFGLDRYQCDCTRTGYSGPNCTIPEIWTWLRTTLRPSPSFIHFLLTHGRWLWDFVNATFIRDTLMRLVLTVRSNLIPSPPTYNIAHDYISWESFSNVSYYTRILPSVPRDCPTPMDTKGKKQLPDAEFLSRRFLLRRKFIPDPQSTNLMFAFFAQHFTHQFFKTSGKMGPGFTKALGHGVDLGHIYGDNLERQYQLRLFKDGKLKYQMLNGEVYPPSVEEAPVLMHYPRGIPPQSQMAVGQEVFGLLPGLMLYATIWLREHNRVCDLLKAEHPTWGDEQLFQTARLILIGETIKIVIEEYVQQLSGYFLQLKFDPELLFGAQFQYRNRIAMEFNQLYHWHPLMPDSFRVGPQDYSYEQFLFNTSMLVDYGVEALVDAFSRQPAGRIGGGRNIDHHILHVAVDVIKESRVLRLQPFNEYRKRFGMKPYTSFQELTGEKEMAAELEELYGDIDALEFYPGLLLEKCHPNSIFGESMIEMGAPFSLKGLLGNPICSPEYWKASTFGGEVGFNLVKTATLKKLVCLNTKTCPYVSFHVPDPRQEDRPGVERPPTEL
Method in brief: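 Purified ovine COX-1 (50 units) in 100 mM Tris pH 8 with 5 mM glutathione, 5 μM hemoglobin and 100 μM EDTA. Preincubated 5 min at 4 °C then 1 min at 37 °C. 5 μM arachidonic acid added; 12-HHT extracted after 5 min and measured by HPLC. Residual activity at 10 μM, three independent experiments.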

[2] = target: T2, Polyunsaturated fatty acid 5-lipoxygenase (Homo sapiens, UniProt P09917); test: Inhibition of human recombinant 5-LO expressed in Escherichia coli Bl21 (DE3) using arachidonic acid as substrate preincubated for 10 mins measured after 10 mins by RP-HPLC analysis
T2 sequence (P09917 whole entry): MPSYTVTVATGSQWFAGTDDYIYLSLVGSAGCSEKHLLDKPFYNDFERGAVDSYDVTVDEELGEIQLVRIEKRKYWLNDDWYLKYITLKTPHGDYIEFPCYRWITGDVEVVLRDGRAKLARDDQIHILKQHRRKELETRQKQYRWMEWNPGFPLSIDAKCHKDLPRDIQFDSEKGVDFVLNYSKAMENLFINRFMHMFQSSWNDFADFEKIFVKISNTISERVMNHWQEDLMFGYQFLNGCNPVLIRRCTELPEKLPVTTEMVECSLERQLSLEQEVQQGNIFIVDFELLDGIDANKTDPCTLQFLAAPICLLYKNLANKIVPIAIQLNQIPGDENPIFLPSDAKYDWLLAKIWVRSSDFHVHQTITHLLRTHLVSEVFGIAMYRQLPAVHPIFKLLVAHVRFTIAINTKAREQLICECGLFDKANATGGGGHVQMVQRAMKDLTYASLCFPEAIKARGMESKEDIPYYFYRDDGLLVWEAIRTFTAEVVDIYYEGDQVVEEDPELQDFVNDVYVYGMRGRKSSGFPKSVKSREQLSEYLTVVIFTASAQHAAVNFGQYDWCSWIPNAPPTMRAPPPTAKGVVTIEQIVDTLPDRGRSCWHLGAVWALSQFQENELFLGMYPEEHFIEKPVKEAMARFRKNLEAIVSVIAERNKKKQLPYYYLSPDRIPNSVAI
Method in brief: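 5-LO expressed from pT3-5LO in E. coli BL21(DE3), semi-purified on ATP-agarose, diluted in PBS with 1 mM EDTA and 1 mM ATP. Preincubated with compound 10 min at 4 °C, then 30 s at 37 °C. Started with 2 mM CaCl2 plus 20 μM arachidonic acid; 10 min at 37 °C; ice-cold methanol stop. Three to four experiments.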

[3] = target: Prostaglandin G/H synthase 1 (Homo sapiens, UniProt P23219); test: Inhibition of COX1-mediated PGE2 production in human platelets assessed as residual activity by measuring formation of 12-HHT from arachidonic acid preincubated at 10 uM for 5 mins measured after 5 mins by RP-HPLC analysis relative to control
Prostaglandin G/H synthase 1, sequence (P23219 whole entry): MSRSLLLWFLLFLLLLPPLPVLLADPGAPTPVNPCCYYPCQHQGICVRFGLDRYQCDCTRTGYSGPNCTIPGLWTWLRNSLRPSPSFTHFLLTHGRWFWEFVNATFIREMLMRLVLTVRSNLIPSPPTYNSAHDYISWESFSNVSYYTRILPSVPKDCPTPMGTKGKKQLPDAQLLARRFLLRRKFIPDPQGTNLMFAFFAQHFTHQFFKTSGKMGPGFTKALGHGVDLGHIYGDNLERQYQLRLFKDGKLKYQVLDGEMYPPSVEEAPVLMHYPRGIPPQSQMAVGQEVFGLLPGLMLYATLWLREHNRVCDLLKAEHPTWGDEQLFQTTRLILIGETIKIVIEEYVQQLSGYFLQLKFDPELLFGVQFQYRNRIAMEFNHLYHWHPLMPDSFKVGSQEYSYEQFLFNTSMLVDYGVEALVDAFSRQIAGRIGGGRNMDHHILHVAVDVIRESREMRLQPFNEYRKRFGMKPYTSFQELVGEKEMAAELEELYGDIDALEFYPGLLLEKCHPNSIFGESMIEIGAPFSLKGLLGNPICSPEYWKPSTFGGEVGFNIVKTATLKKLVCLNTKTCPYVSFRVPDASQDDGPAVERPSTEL
Method in brief: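 Washed human platelets, 10⁸/mL in PBS pH 7.4 with 1 mM CaCl2: 5 min compound preincubation at room temperature, then 1 min at 37 °C. Arachidonic acid 5 μM added; 5 min at 37 °C. 12-HHT extracted and measured by RP-HPLC.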

[4] = Aqueous stability of the compound in at 2 uM in 10 mM aqueous ammonium bicarbonate at pH 7.9 assessed as formation of trans-6-(4'-hydroxy-3'-methoxyphenyl)-2,4-dioxo-5-hexenal measured as residual amount of compound by reversed phase liquid chromatography-coupled mass spectrometry; format: physicochemical; details: buffer, pH 7.9, 2 µM
Method in brief: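 Compounds at 2 μM in 10 mM aqueous ammonium bicarbonate pH 7.9, incubated 30 min at 37 °C. Analysed by UPLC-MS on a C18 column, gradient acetonitrile/water with 0.07% formic acid, at 0.7 mL/min. Residual amount given as % of control; three to four independent experiments.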

[5] = target: T3, Polyunsaturated fatty acid lipoxygenase ALOX12 (Homo sapiens) (UniProt P18054); test: Inhibition of 12-LO in human neutrophils assessed as residual activity relative to control; details: for residual activity: values are per cent of control
T3 sequence (whole entry): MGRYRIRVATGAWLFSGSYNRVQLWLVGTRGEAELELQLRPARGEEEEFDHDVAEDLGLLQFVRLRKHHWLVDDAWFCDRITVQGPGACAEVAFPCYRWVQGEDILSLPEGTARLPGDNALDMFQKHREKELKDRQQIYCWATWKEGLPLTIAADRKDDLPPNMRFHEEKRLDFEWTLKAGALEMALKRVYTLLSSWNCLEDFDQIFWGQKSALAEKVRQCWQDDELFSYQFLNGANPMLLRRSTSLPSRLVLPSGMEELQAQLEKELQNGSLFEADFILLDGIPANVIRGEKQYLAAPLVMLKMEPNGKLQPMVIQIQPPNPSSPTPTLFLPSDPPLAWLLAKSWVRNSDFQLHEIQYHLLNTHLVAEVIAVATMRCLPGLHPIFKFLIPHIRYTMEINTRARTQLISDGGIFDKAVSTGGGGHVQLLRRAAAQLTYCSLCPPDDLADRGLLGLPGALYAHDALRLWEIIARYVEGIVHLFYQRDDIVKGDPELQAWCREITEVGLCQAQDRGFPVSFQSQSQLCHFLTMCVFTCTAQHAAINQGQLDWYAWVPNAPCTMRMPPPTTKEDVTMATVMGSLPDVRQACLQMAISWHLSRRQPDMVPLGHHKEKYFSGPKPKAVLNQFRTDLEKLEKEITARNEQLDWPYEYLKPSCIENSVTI

inhibition [1]: inactive | IC50 [2]: 0.09 µM | inhibition [3]: inactive | Stability [4]: Unstable
Compound: COc1cc(/C=C/c2cc(-c3ccc(O)c(OC)c3)[nH]n2)ccc1O
IC50 (LNCaP): > 50 µM

IC50 [2]: 0.7 µM | inhibition [5]: inactive | inhibition [3]: inactive | Stability [4]: Unstable
Compound: COc1cc(/C=C/C(=O)CC(=O)/C=C/c2cc(CC=C(C)C)c(O)c(OC)c2)cc(CC=C(C)C)c1O
IC50 (LNCaP): > 50 µM

inhibition [1]: inactive | IC50 [2]: 0.8 µM | residual activity [5]: 70.1% | inhibition [3]: inactive | Stability [4]: Unstable
Compound: COc1cc(/C=C/C(=O)/C=C/c2ccc(O)c(OC)c2)ccc1O
IC50 (LNCaP): 10 µM

IC50 [2]: 0.5 µM | residual activity [5]: 64.7% | inhibition [3]: inactive | Stability [4]: Unstable
Compound: COc1cc(/C=C/C(=O)/C=C/c2cc(CC=C(C)C)c(O)c(OC)c2)cc(CC=C(C)C)c1O
IC50 (LNCaP): 43.8 µM

inhibition [1]: inactive | IC50 [2]: 3.2 µM | residual activity [5]: 87.4% | inhibition [3]: inactive | Stability [4]: Unstable
Compound: COc1cc(CCC(=O)CC(=O)CCc2ccc(O)c(OC)c2)ccc1O [TETRAHYDROCURCUMIN]
IC50 (LNCaP): > 50 µM

The remaining lines, values behind:

Compound: COc1cc(/C=C/c2cc(/C=C/c3ccc(O)c(OC)c3)[nH]n2)ccc1O [CURCUMIN PYRAZOLE]
IC50 (LNCaP): > 50 µM | inhibition [1]: inactive | IC50 [2]: 0.07 µM | Stability [4]: Unstable

Compound: COc1cc(/C=C/C(=O)CC(=O)/C=C/c2ccc(O)c(OC)c2)ccc1O [CURCUMIN]
IC50 (LNCaP): 36 µM | inhibition [1]: inactive | residual activity [5]: 65% | Stability [4]: 41.6%

Compound: COc1cc(/C=C/c2cc(/C=C/c3cc(CC=C(C)C)c(O)c(OC)c3)[nH]n2)cc(CC=C(C)C)c1O
IC50 (LNCaP): > 50 µM | inhibition [1]: inactive | IC50 [2]: 0.1 µM | residual activity [5]: 68.7% | inhibition [3]: inactive | Stability [4]: Unstable

Compound: COc1cc(/C=C/C(=O)CC(=O)c2ccc(O)c(OC)c2)ccc1O
IC50 (LNCaP): > 50 µM | inhibition [1]: inactive | IC50 [2]: 2.3 µM | residual activity [5]: 60.6% | inhibition [3]: inactive | Stability [4]: 72%
